Most compounds without a hit are left out; they make up all but 1.7% or so of the library.
AI-2 QS mod = Vibrio harveyi AI-2 quorum sensing modulators, primary screen, JMH597 strain, luminescence/OD600 ratio. activity change, % at 7.5 µM. 300,000 compounds, 0.4% hits. Vibrio harveyi JMH597 AI-2 luminescence/OD600 ratio, 9 h; hits give low values; strain lacks LuxN and CqsS sensors; 0 = neutral-control median. AID 2094, 2009; in the data active = activity change below about -75%, passing the limit was not always enough; inconclusive = no clear call, values can overlap the other calls;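 note: luminescence divided by OD600 gain over 9 h not by final OD600 alone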
CAL PDZ FP-1 = untagged CAL PDZ binding inhibitors, primary screen, biochemical, fluorescence polarization, HTS. Golgi-associated PDZ and coiled-coil motif-containing protein (Homo sapiens), Q9HD26. purified CAL PDZ, TMR-peptide fluorescence polarization, 1 h. inhibition, % at 24.9 µM. 300,000 compounds, 0.92% hits. AID 602252, 2012;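 active = mean inhibition of at least 30% with at least half of replicates also reaching 30%; inconclusive = no clear call, values can overlap the other calls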;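 note: 0% = DMSO neutral control and 100% = excess unlabeled competitor peptide PRC23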
Rce1 inh = yeast Rce1p protease inhibitors, primary screen, biochemical, fluorescence, cell-free homogeneous. 290,000 compounds, 0.27% hits. CAAX prenyl protease 2 (Saccharomyces cerevisiae (strain ATCC 204508 / S288c)), Q03530. calls only. AID 2563, 2010. yeast membranes, quenched prenylated peptide cleavage fluorescence;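 active = fall in fluorescence gain of 50% or more versus controls, with final raw signal at or below 3038400; inconclusive = same 50% fall but final raw signal above 3038400; inactive = fall in fluorescence gain under 50%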;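 note: plate controls were neutral control wells for no effect and wells lacking membranes for full effect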
Target sequence (Q03530 whole entry, looked up): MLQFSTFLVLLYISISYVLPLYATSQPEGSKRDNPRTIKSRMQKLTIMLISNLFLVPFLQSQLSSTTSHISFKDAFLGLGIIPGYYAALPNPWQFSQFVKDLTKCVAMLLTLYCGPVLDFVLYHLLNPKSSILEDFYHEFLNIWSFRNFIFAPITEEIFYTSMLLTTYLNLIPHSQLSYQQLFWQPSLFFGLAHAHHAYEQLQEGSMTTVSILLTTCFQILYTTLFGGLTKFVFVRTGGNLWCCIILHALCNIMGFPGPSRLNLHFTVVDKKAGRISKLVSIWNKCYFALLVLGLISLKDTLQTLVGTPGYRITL
CAL PDZ FP-2 = CAL PDZ peptide-binding inhibitors, primary screen, biochemical, fluorescence polarization, Cer-tagged CAL PDZ, HTS. Golgi-associated PDZ and coiled-coil motif-containing protein (Homo sapiens), Q9HD26. purified CAL PDZ, TMR-peptide fluorescence polarization, 1 h. inhibition, % at 20 µM. 330,000 compounds, 0.02% hits. AID 504414, 2011;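 active = highest replicate inhibition of at least 40%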;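 note: plate controls were DMSO neutral control wells for no effect and unlabeled competitor peptide control wells for full effect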
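System: purified tagged CAL PDZ domain construct (CerCALP). Schedule: 1 h incubation at room temperature before polarization reading. Medium: 25 mM sodium phosphate pH 7.4, 150 mM NaCl, TCEP, IgG, Thesit. Read-out: percent inhibition from loss of millipolarization. Measured by: FP readout, S and P plane fluorescence. Probe or stimulus: fluorescent TMR peptide probe.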
ARNT TACC3 PPI = disruptors of ARNT/TACC3 protein interaction, primary screen, biochemical, AlphaScreen, single concentration | 390,000 compounds, 0.66% hits | inhibition, % at 9.99 µM | AID 623870, 2012 | AlphaScreen His-ARNT PAS-B/GST-TACC3 binding, luminescence; TACC3 fragment carries E629A point mutation | Transforming acidic coiled-coil-containing protein 3 (Homo sapiens), Q9Y6A5;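 active = mean inhibition of replicates at least 50% and at least half of replicates each reaching 50%; inconclusive = half or more replicates reach 50% but mean below 50%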;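 note: 0% = complete ARNT plus TACC3 wells and 100% = ARNT alone without TACC3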
AlphaScreen ctr = AlphaScreen signal interference compounds, dose response, artefact control for ARNT-TACC3 interaction inhibitor project, biochemical, luminescence, cherry-pick; 1,200 compounds, 50% hits; AC50, µM (highest dose often 68 µM), for the others: top-dose activity change, negative = signal decrease; AID 651705, 2012; His-ARNT PASB-GST AlphaScreen artifact counter-screen; shares compounds with ARNT TACC3 PPI;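 active = every separate test run was called active for a drop in luminescence, with AC50 within twice the top valid dose, actives reach about 71 µM in these data; inconclusive = the separate test runs disagree in their calls; inactive = all runs inactive, including signal change in the wrong direction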
An asterisk follows results filed as active; i = inactive; ? = inconclusive; / = no result given; + = active, no number; [ ] = another dose, or the depositor's remark.

SMILES	AI-2 QS mod	CAL PDZ FP-1	Rce1 inh	CAL PDZ FP-2	ARNT TACC3 PPI	AlphaScreen ctr
CN1CCN(c2cc(-c3cc(O)c4ncccc4c3)ccn2)CC1	/	-1	/	-8	69*	11µM*
O=C(CN(C1CCCCC1)S(=O)(=O)c1ccc(F)cc1)Nc1ccc2c(c1)OCO2	6	-3	i	-2	9	/
Clc1cccc(CNc2nc(-c3ccccn3)nnc2-c2ccccc2)c1	/	/	/	/	/	2.2µM*
COc1ccc(-c2cnc3c(c2)C(=O)N([C@@H](C)CO)C[C@H](C)[C@@H](CN(C)Cc2cccnc2)O3)cc1	/	/	/	/	108*	-7%[38 µM]
Cc1ccc(NC(=O)CN(C)C(=O)c2cccnc2Nc2cccc(C(F)(F)F)c2)cc1	33	-6	i	-2	2	/
O=C(CSc1nnc(SCc2ccccc2)s1)NNC(=S)Nc1ccccc1	6	-4	i	-1	0	/
COc1cccc(CNS(=O)(=O)c2ccc3c(c2)CCN3C(=O)C2CC2)c1	-2	-6	i	-2	0	/
CC(=O)Nc1ccc(C=NNc2nnc(NN=Cc3ccc(NC(C)=O)cc3)c3ccccc23)cc1	/	-5	/	1	2	/
Cc1ccc(Nc2c(-c3ccccn3)nc3cc(C)ccn23)cc1	-60	-9	i	0	62*	13µM*
Cc1ccn2c(NC3CCCC3)c(-c3ccccn3)nc2c1	-8	-2	i	0	31	/
COc1ccc(C2=C(C)CC(C)(C)NC2=O)cc1OC	9	-1	i	0	+	5%
COCC(=O)Nc1ccc2c(c1)[C@@H]1C[C@@H](CC(=O)NCc3ccccc3)O[C@@H](CO)[C@@H]1O2	/	/	/	/	-8	/
CCn1c(SCC(=O)N2CCCC2)nnc1-c1ccc(N)cc1	18	-13	i	-2	2	/
N[C@@H]1CC[C@@H](CCn2cc(-c3ccccn3)nn2)O[C@H]1CO	/	/	/	/	76*	3.8µM*
COc1ccccc1-c1c(C)nn2c(N3CCOCC3)cc(C)nc12	13	-1	i	0	0	/
O=C(NNc1ccccn1)C(=O)NNS(=O)(=O)c1ccc(Cl)cc1	-12	/	i	-3	58*	-6%
CCCC(=O)NC(c1cccs1)c1cc([N+](=O)[O-])c2cccnc2c1O (centres undefined)	-26	/	i	0	58*	9.9µM*
O=C(Cn1cnc([N+](=O)[O-])n1)N/N=C/c1cc(Cl)ccc1O	-84*	-4	i	-3	58*	70µM*
Cc1onc(-c2ccccc2)c1-c1n[nH]c(=S)n1-c1ccccc1	23	1	/	2	-10	/
O=C(N[C@@H]1CC[C@H](CCn2cc(-c3ccccn3)nn2)O[C@H]1CO)c1ccncc1	/	/	/	/	57*	31µM*
C[C@H](CO)N1C[C@H](C)[C@@H](CN(C)Cc2ccccn2)Oc2ncc(C#CC3(O)CCCC3)cc2C1=O	/	/	/	/	19*	-9%[38 µM]
CCOc1ccc(CN(C)C(C)C(=O)NCc2ccccc2)cc1 (centres undefined)	5	3	i	0	-6	/
Cc1ccc(-n2c(-c3ccc(Br)cc3)c[n+]3c2CCc2ccc4cccnc4c2-3)cc1	-32	-3	i	-7	59*	-11%
N/C(=N\S(=O)(=O)c1ccccc1)c1ccc([N+](=O)[O-])cc1	-2	2	i	0	-26	/
CCOc1ccc(-c2cnc(N)n2C)cc1	22	-3	i	-3	54*	-17%
SMILES	AI-2 QS mod	CAL PDZ FP-1	Rce1 inh	CAL PDZ FP-2	ARNT TACC3 PPI	AlphaScreen ctr
Cc1cccc(N2CCN(C(=O)c3ccc(S(=O)(=O)N(C)c4ccccc4)cc3)CC2)c1C	/	/	/	-8	/	/
COc1ccc(CNC(=O)C2CCCN(S(=O)(=O)c3cccc4nsnc34)C2)cc1 (centres undefined)	/	-4	i	-3	-1	/
COc1ccc(S(=O)(=O)n2oc(=O)cc2-c2ccccc2)cc1OC	24	-2	i	-2	+	7.8µM*
COc1ccc(N2CCN(C(=O)Cn3nnc(-c4cccs4)n3)CC2)cc1	36	0	i	-2	-4	/
O=C(Nc1ccc(NC(=O)c2ccco2)c(Cl)c1)c1ccccc1	-4	/	i	0	0	/
Cc1ccccc1-c1ccc2c(c1)O[C@@H](CN(C)C(=O)c1ccccn1)[C@@H](C)CN([C@H](C)CO)S2(=O)=O	/	/	/	/	-1	/
O=C1c2cccnc2C(=O)N1Cc1ccc(S(=O)(=O)NCc2ccco2)s1	13	-2	i	-3	57*	-8%
O=C(Nc1ccc(Br)cn1)c1cccc(C(=O)Nc2ccc(Br)cn2)c1	10	0	i	-1	+	-1%
CCC(C(=O)Nc1ncn[nH]1)(C(F)(F)F)C(F)(F)F	6	-1	/	1	11*	-5%
CN1CCN(C(=O)c2cccc(-c3cc(O)c4ncccc4c3)c2)CC1	/	-2	/	-1	75*	17µM*
O=C(Nc1nc(-c2ccccn2)cs1)c1cc(S(=O)(=O)N2CCOCC2)ccc1F	/	-4	/	-1	74*	23µM*
O=C(CSc1nnc(CNc2ccc(F)cc2)o1)OC1CCCCC1	-1	0	i	-1	-4	/
COc1ccc(NC(=O)CSc2nnc3ccc(-c4ccccn4)nn23)cc1OC	26	-3	i	0	8	/

Source: PubChem (Broad Institute)
